Assay results published in ChEMBL document CHEMBL1126267, “A novel synthesis and potent antiinflammatory activity of 4-hydroxy-2(1H)-oxo-1-phenyl-1,8-naphthyridine-3-carboxamides” (1992).

Legend:
Assay type in all cases: functional
Conditions in all cases: route oral
Rattus norvegicus [1] = assay: Antiinflammatory activity on Zymosan-induced rat's paw edema(ZPE) after peroral administration of 100 mg/kg dose with control swelling of 66.9%
Procedure, shortened: (§1)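 Male Wistar rats weighing about 150 g were dosed orally with compound suspended in 5% arabic gum. 1 h later, 1% zymosan in 0.1 mL saline was injected subplantarly into the hind paw. Paw volume was measured by plethysmograph before dosing and 4 h after zymosan, with edema as the volume difference. Inhibition % was derived from mean swelling versus the control group.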

Rattus norvegicus [2] = assay: Antiinflammatory activity on Zymosan-induced rat's paw edema(ZPE) after peroral administration of 30 mg/kg dose with control swelling of 66.9%; procedure, shortened: as §1
Rattus norvegicus [3] = assay: Inhibition of Zymosan-induced rat's paw edema(ZPE) after peroral administration of 100 mg/kg dose.
Procedure, shortened: (§2)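 Male Wistar rats (about 150 g) were dosed orally with compound suspended in 5% arabic gum, 1 h before a subplantar hind-paw injection of 0.1 mL saline. The irritant was 1% zymosan for 33 or 1% λ-carrageenin for 34. Paw volume was measured by plethysmograph before dosing and at 4 h (zymosan) or 3 h (carrageenin). Swelling is relative to initial volume, as mean ± SEM. % inhibition is versus the control group's mean swelling.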

Rattus norvegicus [4] = assay: Compound was tested for the inhibition of Zymosan-induced rat's paw edema(ZPE) after peroral administration of 30 mg/kg dose; procedure, shortened: as §1
Rattus norvegicus [5] = assay: Compound was tested for the inhibition of rat reversed passive Arthus pleurisy after peroral administration of 100 mg/kg dose at 0.12 mL of exudate volume with 0.68 mL of control (injected intrapleurally)
Procedure, shortened: (§3)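 Male Wistar rats (about 250 g) were given compound orally before the antiserum. Under ether anesthesia, 0.2 mL rabbit anti-egg albumin antiserum was injected intrapleurally. After 30 min, egg albumin (15 mg/100 g body weight in 0.1 mL saline) was given iv. Rats were killed 4.5 h later and the thoracic cavity was rinsed with 5 mL saline. Exudate volume and infiltrated cell number were measured, with inhibition % versus controls as mean ± SEM.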

Rattus norvegicus [6] = assay: Compound was tested for the inhibition of arachidonic acid-induced rat's paw edema(APE) after peroral administration of 30 mg/kg dose with control swelling of 33.8%
Procedure, shortened: (§4)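 Test: arachidonic acid paw edema in male Wistar rats of about 150 g. Oral dosing in 5% arabic gum came 1 h before subplantar injection of 1% arachidonic acid sodium salt in 0.1 mL saline into the hind paw. Plethysmograph paw volume was read before dosing and 1 h post-irritant, and edema = volume difference. % inhibition was taken from mean swelling against controls.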

Rattus norvegicus [7] = assay: Antiinflammatory activity on Carrageenan rat's paw edema(CPE) after peroral administration of 100 mg/kg dose with control swelling of 69.9%
Rattus norvegicus [8] = assay: Compound was tested for the inhibition of arachidonic acid-induced rat's paw edema(APE) after peroral administration of 100 mg/kg dose with control swelling of 51.6%; procedure, shortened: as §4
Rattus norvegicus [9] = assay: Compound was tested for the inhibition of rat reversed passive Arthus pleurisy after peroral administration of 10 mg/kg dose at 0.44 mL of exudate volume with 0.68 mL of control (injected intrapleurally); procedure, shortened: as §3
Rattus norvegicus [10] = assay: Compound was tested for the inhibition of arachidonic acid-induced rat's paw edema(APE) after peroral administration of 100 mg/kg dose; procedure, shortened: as §4
Rattus norvegicus [11] = assay: Compound was tested for the inhibition of Carrageenan rat's paw edema(CPE) after peroral administration of 30 mg/kg dose
Rattus norvegicus [12] = assay: Antiinflammatory activity on Carrageenan rat's paw edema(CPE) after peroral administration of 30 mg/kg dose
Rattus norvegicus [13] = assay: Compound was tested for the inhibition of rat reversed passive Arthus pleurisy after peroral administration of 3 mg/kg dose at 0.6 mL of exudate volume with 0.68 mL of control (injected intrapleurally)
Procedure, shortened: (§5)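 Male Wistar rats (about 250 g) under ether received 0.2 mL rabbit anti-egg-albumin antiserum intrapleurally. Thirty min later they got 15 mg EA/100 g body weight in 0.1 mL saline iv. Compounds were given orally beforehand. Rats were killed 4.5 h after induction and the thoracic cavity rinsed with 5 mL saline. Exudate volume and infiltrated cell count were read as mean ± SE. % inhibition is versus control.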

Rattus norvegicus [14] = assay: Compound was tested for the inhibition of rat reversed passive Arthus pleurisy after peroral administration of 3 mg/kg dose at 3.17*10e6 no of cells with 3.24*10e6 cells of control; procedure, shortened: as §5
Rattus norvegicus [15] = assay: Compound was tested for the inhibition of rat reversed passive Arthus pleurisy after peroral administration of 10 mg/kg dose at 3.18*10e6 no of cells with 3.24*10e6 cells of control; procedure, shortened: as §3
Rattus norvegicus [16] = assay: Compound was tested for the inhibition of arachidonic acid-induced rat's paw edema(APE) after peroral administration of 30 mg/kg dose; procedure, shortened: as §4
Rattus norvegicus [17] = assay: Compound was tested for the inhibition of rat reversed passive Arthus pleurisy after peroral administration of 30 mg/kg dose at 2.79*10e6 no of cells with 3.24*10e6 cells of control; procedure, shortened: as §5
Rattus norvegicus [18] = assay: Compound was tested for the inhibition of rat reversed passive Arthus pleurisy after peroral administration of 30 mg/kg dose at 0.33 mL of exudate volume with 0.68 mL of control (injected intrapleurally); procedure, shortened: as §5
Rattus norvegicus [19] = assay: Inhibition of carrageenan-induced rat's paw edema (CPE) after peroral administration of 100 mg/kg dose.; procedure, shortened: as §2
Rattus norvegicus [20] = assay: Compound was tested for the inhibition of rat reversed passive Arthus pleurisy after peroral administration of 100 mg/kg dose at 1.52*10e6 no of cells with 3.24*10e6 cells of control; procedure, shortened: as §3

## O=C(Cn1c(=O)sc2ccc(Cl)cc21)N1CCN(CCO)CC1 [TIARAMIDE]
Rattus norvegicus [1]
  Swelling: 51.5%
Rattus norvegicus [2]
  Swelling: 56.8%
Rattus norvegicus [3]
  inhibition in vivo at 100 mg/kg: 23%
Rattus norvegicus [4]
  inhibition in vivo at 30 mg/kg: 15.1%
Rattus norvegicus [5]
  inhibition in vivo at 100 mg/kg: 94.9%
Rattus norvegicus [6]
  Swelling: 32.1%
Rattus norvegicus [7]
  Swelling: 60.6%
Rattus norvegicus [8]
  Swelling: 26.7%
Rattus norvegicus [9]
  inhibition in vivo at 10 mg/kg: 40.7%
Rattus norvegicus [10]
  inhibition in vivo at 100 mg/kg: 48.3%
Rattus norvegicus [11]
  inhibition in vivo at 30 mg/kg: 8.4%
Rattus norvegicus [12]
  Swelling: 64%
Rattus norvegicus [13]
  inhibition in vivo at 3 mg/kg: 13.6%
Rattus norvegicus [14]
  inhibition in vivo at 3 mg/kg: 2.7%
Rattus norvegicus [15]
  inhibition in vivo at 10 mg/kg: 2.3%
Rattus norvegicus [16]
  inhibition in vivo at 30 mg/kg: 5%
Rattus norvegicus [17]
  inhibition in vivo at 30 mg/kg: 9.8%
Rattus norvegicus [18]
  inhibition in vivo at 30 mg/kg: 59.3%
Rattus norvegicus [19]
  inhibition in vivo at 100 mg/kg: 13.3%
Rattus norvegicus [20]
  inhibition in vivo at 100 mg/kg: 67.2%
